Measured values from different studies.
Compare with care: the assays were run in different laboratories.
Target: Casein kinase II subunit alpha' (CSNK2A2, Homo sapiens, UniProt P19784)

With `C[C@H]1CCN(c2nccc(-c3cnn4ncccc34)n2)C1` the remaining binding was 56% (binding; 1 µM).
For `C=CC(=O)N1CCC(C(=O)NCC(=O)N2CCN(c3nc(-c4cnc(N)nc4C(F)F)nc(N4CCOCC4)n3)CC2)CC1`, the remaining binding was 100% (binding, competition with immobilised ligand; 1 µM).
The remaining binding of `Cc1c(NC(=O)c2cc(C(N)=O)nc3cc(F)ccc23)c(C(F)(F)F)nn1Cc1ccc(C#N)cc1` is reported as 100% (cell-free assay, competition with immobilised ligand; 1 µM).
The remaining binding of `C[C@@H](c1ccc(-n2cnc3c(N)ncnc32)cc1)N1CCc2nn(C)c(Cc3ccccc3)c2C1=O` is reported as 86% (binding, competition with immobilised ligand; 0.1 µM).
The remaining binding of `N[C@H]1CCN(c2nccc(-c3cnn4ncccc34)n2)C1` is reported as 88% (binding; 1 µM).
The remaining binding of `CCOCCn1cc(C(=O)Nc2ccc(-n3nc(-c4cccnc4)cc3C(F)(F)F)cn2)ccc1=O` is reported as 100% (cell-free assay, competition with immobilised ligand; 1 µM).
`O=C(c1ccc(Nc2ncc(Cl)c(-c3ccc(Cl)s3)n2)cc1)N1CCC(N2CCCC2)CC1` gave a remaining binding of 0.15% (binding, competition with immobilised ligand; 1 µM).
With `CN(C)c1ncc(F)c(-c2cnn3ncccc23)n1` the remaining binding was 100% (binding; 1 µM).
`CN(C)C(=O)Cn1cc(-c2nc(C3(c4ccc(-c5cnc(N)nc5)cc4)CC3)no2)cn1` has a remaining binding of 100% (cell-free assay, competition with immobilised ligand; 1 µM).
With `O=C(NCCCN1CCOCC1)c1ccc(Nc2nccc(-c3cc4ccccc4s3)n2)cc1` the remaining binding was 19% (binding, competition with immobilised ligand; 1 µM).
For `CO[C@@H](C)c1c(Nc2ccc([C@@H](N(C)C(=O)C3CCS(=O)(=O)CC3)C(F)(F)F)cc2)cnc2cc(Cl)nn12`, the remaining binding was 100% (cell-free assay, competition with immobilised ligand; 1 µM).
`Nc1ncc2c(n1)-c1c([nH]c3ccc(C#CC4CC4)cc13)CCCC2` has a remaining binding of 82% (binding, competition with immobilised ligand; 1 µM).
For `O=C(NCCCN1CCOCC1)c1ccc(Nc2ncc(Cl)c(-c3ccc(Cl)s3)n2)cc1`, the remaining binding was 0.2% (binding, competition with immobilised ligand; 1 µM).
The remaining binding of `F[C@@H]1CCN(c2nccc(-c3cnn4ncccc34)n2)C1` is reported as 100% (binding; 1 µM).
`CN([C@@H]1CCc2c(CC(=O)O)c3cc(S(C)(=O)=O)ccc3n2C1)S(=O)(=O)c1ccc(F)cc1` has a remaining binding of 100% (cell-free assay, competition with immobilised ligand; 1 µM).
The remaining binding of `COc1ccnn2ncc(-c3ccnc(N(C)C)n3)c12` is reported as 61% (binding; 1 µM).
For `CNC(=O)[C@@H]1CC[C@@H](n2c(-c3ccc4cnccc4c3)nc3ccc(C(=O)NCc4cccc(C(N)=O)c4)cc32)C1`, the remaining binding was 100% (binding, competition with immobilised ligand; 1 µM).
`CC(C)(O)c1cncc(-c2nc3ccc(F)cc3n2C2CC2)c1` has a remaining binding of 100% (cell-free assay, competition with immobilised ligand; 1 µM).
For `COc1cnc(Nc2cccc(S(N)(=O)=O)c2)nc1N1CCN(c2ccccc2)C(=O)C1`, the remaining binding was 86% (binding, competition with immobilised ligand; 1 µM).
`O=C(Nc1c[nH]nc1C(=O)NC1CCNCC1)c1cc(F)cc(F)c1` gave a remaining binding of 100% (binding, competition with immobilised ligand; 1 µM).
For `O=C(NS(=O)(=O)c1ccc(NCC2CCOCC2)c([N+](=O)[O-])c1)c1ccc(N2CCN(Cc3ccc(C(F)(F)F)cc3-c3ccc(Cl)cc3)CC2)cc1Oc1cnc2[nH]ccc2c1`, the remaining binding was 100% (cell-free assay, competition with immobilised ligand; 1 µM).
The remaining binding of `CN(C)c1nccc(-c2cnn3ncccc23)n1` is reported as 39% (binding; 1 µM).
